Among the data in ChEMBL document CHEMBL1137076, “New arylpiperazine 5-HT(1A) receptor ligands containing the pyrimido[2,1-f]purine fragment: synthesis, in vitro, and in vivo pharmacological evaluation” (J Med Chem, 2004) are Ki and Functional profile values, retold here.

In assay [1] the target is 5-hydroxytryptamine receptor 2A (Rattus norvegicus, UniProt P14842). The experiment in a line: Ability to bind to central serotonin 5-hydroxytryptamine 2A receptor in vitro in cortex of the rat brain using [3H]ketanserin radioligand. The class given is tissue-based. The gist of the method:
(§1)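 Competition binding in rat brain tissue: hippocampus with [3H]-8-OH-DPAT (5-HT1A); cortex with [3H]-ketanserin (5-HT2A) or [3H]-prazosin (α1). Ki from at least three experiments using 10–14 concentrations (10⁻¹⁰–10⁻⁵ M), each in triplicate.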

Assay [2] addresses T1, 5-hydroxytryptamine receptor 1A (Mus musculus) (UniProt Q64264).
T1 sequence (whole entry): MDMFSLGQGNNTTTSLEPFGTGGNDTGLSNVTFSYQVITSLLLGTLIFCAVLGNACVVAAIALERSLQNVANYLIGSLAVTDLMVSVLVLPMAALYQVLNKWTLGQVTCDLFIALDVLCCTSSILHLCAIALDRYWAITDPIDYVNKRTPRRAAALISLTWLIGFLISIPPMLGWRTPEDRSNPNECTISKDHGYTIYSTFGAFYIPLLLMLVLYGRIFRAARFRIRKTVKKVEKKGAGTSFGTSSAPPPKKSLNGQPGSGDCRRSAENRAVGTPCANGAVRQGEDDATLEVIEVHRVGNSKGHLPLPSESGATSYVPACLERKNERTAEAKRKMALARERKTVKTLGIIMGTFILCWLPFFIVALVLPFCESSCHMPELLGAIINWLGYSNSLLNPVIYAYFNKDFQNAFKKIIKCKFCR
The assay can be described thus: The hypothermia produced in mice was regarded as a measure of presynaptic 5-HT1A receptor agonistic activity; Agonist. The class given is functional. The note with it: filed as agonist.

The target in assay [3] is 5-hydroxytryptamine receptor 1A (Rattus norvegicus) (UniProt P19327). The assay can be described thus: Ability inhibit symptoms induced by 8-OH-DPAT was regarded as postsynaptic 5-HT1A receptor antagonistic activity; Antagonist. The note with it: filed as antagonist.
Assay [4] deals with T2, 5-hydroxytryptamine receptor 1A (Rattus norvegicus, UniProt P19327).
T2 sequence (P19327 whole entry): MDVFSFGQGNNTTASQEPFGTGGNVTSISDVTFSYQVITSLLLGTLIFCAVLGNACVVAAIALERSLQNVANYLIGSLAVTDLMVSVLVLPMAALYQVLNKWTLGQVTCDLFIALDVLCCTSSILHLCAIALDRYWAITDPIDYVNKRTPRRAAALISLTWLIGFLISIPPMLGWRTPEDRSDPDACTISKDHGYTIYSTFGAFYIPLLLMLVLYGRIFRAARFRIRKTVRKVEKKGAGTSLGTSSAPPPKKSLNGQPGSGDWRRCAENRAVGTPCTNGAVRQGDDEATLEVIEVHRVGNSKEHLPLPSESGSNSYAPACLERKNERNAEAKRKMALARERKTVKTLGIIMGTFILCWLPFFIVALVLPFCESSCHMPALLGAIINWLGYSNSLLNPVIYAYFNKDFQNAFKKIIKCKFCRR
The experiment in a line: Ability to bind to central serotonin 5-hydroxytryptamine 1A receptor in vitro in hippocampus of the rat brain using [3H]8-OH-DPAT radioligand. Type of assay: tissue-based. A digest of the protocol:
as §1

Another assay has as its target D(2) dopamine receptor (Rattus norvegicus, UniProt P61169). The assay can be described thus: Ability to bind to Dopamine receptor D2 in vitro in rat sriatal membranes using [3H]spiperone radioligand. The class given is cell membranes. The gist of the method: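 Rat striatal membranes with [3H]spiperone; ketanserin 50 nM in buffer to block 5-HT2A binding; nonspecific binding with (±)-butaclamol 5 μM; 50 mM potassium phosphate pH 7.4; 37 °C, 30 min; vacuum filtration onto glass fiber, scintillation counting. Ki via Cheng-Prusoff from ≥3 experiments, 10 concentrations in triplicate.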

Assay [5] has as its target 5-hydroxytryptamine receptor 2A (Mus musculus) (UniProt P35363). The assay can be described thus: The ability to antagonize head twitches in mice, observed after administration of (+/-)- DOI, was used to evaluate 5-HT2A receptor antagonistic property; Antagonist. The class given is functional, organism-based. The note with it: filed as antagonist. A digest of the protocol: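 Male Albino Swiss mice habituated 20 min in glass cages; compounds ip (1% Tween 80) 60 min before (±)-DOI 2.5 mg/kg; head twitches counted for 20 min after DOI. ID50 by Litchfield-Wilcoxon.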

The target in assay [6] is T3, Adrenergic receptor alpha-1 (Rattus norvegicus, UniProt P15823+P23944+P43140).
T3 sequence (P15823 whole entry): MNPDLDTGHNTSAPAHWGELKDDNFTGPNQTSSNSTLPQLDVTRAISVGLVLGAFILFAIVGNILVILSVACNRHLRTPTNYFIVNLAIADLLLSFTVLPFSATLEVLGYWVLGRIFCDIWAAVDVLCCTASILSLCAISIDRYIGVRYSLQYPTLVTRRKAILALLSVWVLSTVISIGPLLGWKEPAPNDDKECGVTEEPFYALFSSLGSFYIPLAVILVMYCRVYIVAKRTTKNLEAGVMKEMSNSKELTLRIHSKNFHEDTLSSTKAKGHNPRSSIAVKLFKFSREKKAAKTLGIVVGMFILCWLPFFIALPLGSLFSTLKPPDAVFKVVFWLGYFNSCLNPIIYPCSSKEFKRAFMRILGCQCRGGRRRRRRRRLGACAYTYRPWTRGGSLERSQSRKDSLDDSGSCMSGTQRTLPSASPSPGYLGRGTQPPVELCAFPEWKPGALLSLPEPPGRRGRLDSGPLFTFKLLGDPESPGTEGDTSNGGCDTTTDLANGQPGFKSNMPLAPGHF
T3 sequence (P23944 whole entry): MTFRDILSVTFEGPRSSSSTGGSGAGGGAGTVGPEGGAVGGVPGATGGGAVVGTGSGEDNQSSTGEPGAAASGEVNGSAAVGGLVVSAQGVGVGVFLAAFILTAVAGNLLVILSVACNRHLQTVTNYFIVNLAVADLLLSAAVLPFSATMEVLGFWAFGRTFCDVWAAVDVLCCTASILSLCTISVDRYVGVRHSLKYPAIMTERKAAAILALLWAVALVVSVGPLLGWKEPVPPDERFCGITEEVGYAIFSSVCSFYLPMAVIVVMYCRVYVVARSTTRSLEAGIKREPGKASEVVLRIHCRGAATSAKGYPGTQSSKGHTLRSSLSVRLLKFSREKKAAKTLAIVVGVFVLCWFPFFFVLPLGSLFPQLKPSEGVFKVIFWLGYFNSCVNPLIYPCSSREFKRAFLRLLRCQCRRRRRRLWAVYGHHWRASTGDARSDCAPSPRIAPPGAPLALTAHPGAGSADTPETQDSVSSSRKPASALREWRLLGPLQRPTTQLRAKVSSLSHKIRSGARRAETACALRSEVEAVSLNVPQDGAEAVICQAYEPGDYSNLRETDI
T3 sequence (P43140 whole entry): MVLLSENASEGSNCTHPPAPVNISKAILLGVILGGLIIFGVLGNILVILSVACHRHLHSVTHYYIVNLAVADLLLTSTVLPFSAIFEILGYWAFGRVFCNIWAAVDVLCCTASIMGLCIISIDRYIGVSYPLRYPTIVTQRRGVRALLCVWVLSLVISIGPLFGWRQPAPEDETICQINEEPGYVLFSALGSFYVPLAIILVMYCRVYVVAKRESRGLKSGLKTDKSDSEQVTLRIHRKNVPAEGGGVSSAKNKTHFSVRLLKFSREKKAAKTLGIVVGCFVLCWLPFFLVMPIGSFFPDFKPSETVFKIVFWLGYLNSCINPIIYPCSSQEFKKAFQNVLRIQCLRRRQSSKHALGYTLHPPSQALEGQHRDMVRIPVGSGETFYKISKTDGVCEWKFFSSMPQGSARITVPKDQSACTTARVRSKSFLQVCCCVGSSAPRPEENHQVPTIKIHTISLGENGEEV
The experiment in a line: Ability to bind to alpha-1 adrenergic receptor in vitro in cortex of the rat brain using [3H]prazosin radioligand. The class given is tissue-based. A digest of the protocol: as §1

For a further assay, the species on record is Mus musculus. The assay can be described thus: Ability to inhibit 8-OH-DPAT-induced hypothermia was taken as a measure of presynaptic antagonistic activity; Antagonist. The note with it: filed as antagonist. The class given is functional, organism-based.

D(2) dopamine receptor, sequence (P61169 whole entry): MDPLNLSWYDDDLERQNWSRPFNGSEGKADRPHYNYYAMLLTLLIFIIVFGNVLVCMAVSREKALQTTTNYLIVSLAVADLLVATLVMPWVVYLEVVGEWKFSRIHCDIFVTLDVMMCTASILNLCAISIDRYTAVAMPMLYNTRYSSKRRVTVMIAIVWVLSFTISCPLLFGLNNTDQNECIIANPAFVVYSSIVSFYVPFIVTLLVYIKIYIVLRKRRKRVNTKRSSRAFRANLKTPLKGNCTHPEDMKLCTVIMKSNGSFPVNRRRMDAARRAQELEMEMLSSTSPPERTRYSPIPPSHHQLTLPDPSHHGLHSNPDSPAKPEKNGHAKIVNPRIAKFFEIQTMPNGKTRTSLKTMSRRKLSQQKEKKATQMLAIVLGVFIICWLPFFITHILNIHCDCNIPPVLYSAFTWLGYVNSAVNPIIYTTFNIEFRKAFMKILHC
5-hydroxytryptamine receptor 2A (Mus musculus), sequence (P35363 whole entry): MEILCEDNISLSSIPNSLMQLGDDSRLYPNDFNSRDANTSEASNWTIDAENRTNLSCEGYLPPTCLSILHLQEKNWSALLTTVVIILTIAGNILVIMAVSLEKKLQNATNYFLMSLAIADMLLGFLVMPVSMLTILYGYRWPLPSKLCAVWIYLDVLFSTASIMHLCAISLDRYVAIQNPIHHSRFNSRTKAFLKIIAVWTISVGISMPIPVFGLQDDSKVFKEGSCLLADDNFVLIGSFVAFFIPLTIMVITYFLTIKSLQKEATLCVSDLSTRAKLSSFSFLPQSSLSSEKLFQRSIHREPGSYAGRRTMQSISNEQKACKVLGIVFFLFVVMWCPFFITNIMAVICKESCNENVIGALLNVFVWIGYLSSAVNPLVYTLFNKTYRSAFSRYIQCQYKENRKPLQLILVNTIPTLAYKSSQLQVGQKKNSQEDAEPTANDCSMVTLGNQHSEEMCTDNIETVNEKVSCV
5-hydroxytryptamine receptor 2A, sequence (P14842 whole entry): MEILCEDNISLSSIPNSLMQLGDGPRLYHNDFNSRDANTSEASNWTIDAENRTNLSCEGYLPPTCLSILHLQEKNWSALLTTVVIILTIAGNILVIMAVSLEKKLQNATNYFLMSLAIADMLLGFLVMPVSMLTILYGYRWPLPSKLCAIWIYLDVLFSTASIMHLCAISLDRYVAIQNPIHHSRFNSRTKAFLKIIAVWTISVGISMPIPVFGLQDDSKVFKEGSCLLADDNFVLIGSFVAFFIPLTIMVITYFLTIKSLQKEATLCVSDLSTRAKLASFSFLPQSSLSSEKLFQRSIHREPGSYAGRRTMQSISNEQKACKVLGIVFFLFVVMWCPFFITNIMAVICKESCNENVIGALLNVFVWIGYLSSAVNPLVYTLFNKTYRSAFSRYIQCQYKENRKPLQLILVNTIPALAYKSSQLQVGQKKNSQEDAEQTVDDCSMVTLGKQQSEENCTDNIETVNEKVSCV

By Ki is commonly meant a measure of affinity in units of concentration, obtained from inhibition or displacement. Read a low Ki as tighter binding. For `Cn1c(=O)c2c(nc3nc(NCCCN4CCN(c5cccc(Cl)c5)CC4)c(Br)cn32)n(C)c1=O`, the inhibition constant Ki was found to be 85 nM in assay [1], 49 nM in assay [4], 264 nM at D(2) dopamine receptor and 46 nM in assay [6]. The results for the Functional profile entry in assay [2], in assay [3] and in assay [5] were “Agonist”, “Antagonist” and “Antagonist”, respectively.

With `Cn1c(=O)c2c(nc3n(CCCN4CCN(c5ccccc5)CC4)c(=O)ccn23)n(C)c1=O`, the values for the Ki in assay [1] and in assay [4] were 4680 nM and 25 nM, respectively.

Turning to `COc1ccccc1N1CCN(CCNc2ccn3c(n2)nc2c3c(=O)n(C)c(=O)n2C)CC1`, the Functional profile result (in the assay listed under Mus musculus; in assay [3]) was “Antagonist” throughout. Also, the Ki worked out at 246 nM in assay [1], 1.1 nM in assay [4], 1330 nM at D(2) dopamine receptor and 58 nM in assay [6].

`COc1ccccc1N1CCN(CCCNc2ccn3c(n2)nc2c3c(=O)n(C)c(=O)n2C)CC1`: the Ki in assay [1] was 835 nM; in assay [4], 34 nM; on D(2) dopamine receptor, 1170 nM; in assay [6], 33 nM. Also, in assay [3], the Functional profile entry was “Antagonist”.

For `COc1ccccc1N1CCN(CCCNc2nc3nc4c(c(=O)n(C)c(=O)n4C)n3cc2Br)CC1`, the Ki was determined as 880 nM in assay [1], 36 nM in assay [4], 325 nM at D(2) dopamine receptor and 38 nM in assay [6]. Further, the Functional profile entry in assay [2] was “Agonist”; in assay [3], “Antagonist”.

As to `Cn1c(=O)c2c(nc3nc(NCCN4CCN(c5cccc(Cl)c5)CC4)c(Br)cn32)n(C)c1=O`, the Ki was 64 nM in assay [1], 68 nM in assay [4] and 165 nM on D(2) dopamine receptor. The Functional profile result in assay [3] and in assay [5] was “Antagonist” throughout.

On to `Cn1c(=O)c2c(nc3nc(NCCCN4CCN(c5ccccc5)CC4)ccn32)n(C)c1=O`, for which the Functional profile result (in the assay filed under Mus musculus; in assay [3]; in assay [5]) was “Antagonist” each time. In addition, the inhibition constant Ki in assay [1] was 72 nM; in assay [4], 19 nM; on D(2) dopamine receptor, 430 nM; in assay [6], 25 nM.

Turning to `COc1ccccc1N1CCN(CCCN2CCCn3c2nc2c3c(=O)n(C)c(=O)n2C)CC1`, the Ki stood at 562 nM in assay [1] and 17.2 nM in assay [4].

On to `Cn1c(=O)c2c(nc3nc(NCCCN4CCN(c5cccc(Cl)c5)CC4)ccn32)n(C)c1=O`, for which the Ki in assay [1] stood at 56 nM; in assay [4] it was 46 nM; on D(2) dopamine receptor, 94 nM; in assay [6], 21 nM. For the same compound, the figures for the Functional profile entry in assay [2], in assay [3] and in assay [5] were “Agonist”, “Antagonist” and “Antagonist”, respectively.

On to `Cn1c(=O)c2c(nc3nc(NCCN4CCN(c5ccccc5)CC4)c(Br)cn32)n(C)c1=O`, for which the results for the Ki (in assay [1]; in assay [4]; at D(2) dopamine receptor) were 440 nM, 87 nM and 1240 nM, respectively. For the same compound, the Functional profile result in assay [3] was “Antagonist”.

Consider `Cn1c(=O)c2c(nc3nc(NCCN4CCN(c5cccc(Cl)c5)CC4)ccn32)n(C)c1=O`, for which the Ki in assay [1] was found to be 234 nM; in assay [4], 23 nM; on D(2) dopamine receptor, 182 nM; in assay [6], 29 nM. Further, the Functional profile result in assay [2] was “Agonist”; in assay [3], “Antagonist”.

On to `COc1ccccc1N1CCN(CCCn2c(=O)ccn3c4c(=O)n(C)c(=O)n(C)c4nc23)CC1`, for which the Ki came out at 3880 nM in assay [1] and 10.4 nM in assay [4].

For the compound `COc1ccccc1N1CCN(CCNc2nc3nc4c(c(=O)n(C)c(=O)n4C)n3cc2Br)CC1`, the Ki amounted to 86 nM in assay [1], 62 nM in assay [4], 226 nM on D(2) dopamine receptor and 62 nM in assay [6]. The Functional profile entry in assay [2] is “Agonist”; in assay [3] it was “Antagonist”.

`Cn1c(=O)c2c(nc3n2CCCN3CCCCN2CCN(c3ccccc3)CC2)n(C)c1=O`: the figures for the Ki in assay [1] and in assay [4] were 243 nM and 2.1 nM, respectively.
